Data reported in ChEMBL document CHEMBL1165943, “Design and synthesis of new anticancer pyrimidines with multiple-kinase inhibitory effect” (Bioorg Med Chem, 2010).

Tests used:
Type in all cases: functional
[1] = test system: K562; assay: Cytotoxicity against human K562 cells assessed as cell growth at 10 uM; conditions: Homo sapiens, K562; read-out: Activity
Procedure, shortened: (§1)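 Single-dose screen at 10 μM across the 60-cell-line panel. Cells grown in RPMI 1640 with 5% FBS and 2 mM L-glutamine, seeded at 5,000–40,000 cells/well according to doubling time, and treated 24 h later. Exposure lasted 48 h at 37 °C, 5% CO₂. Adherent cells were fixed with cold TCA, suspension cells were fixed settled, and both were stained with SRB and read at 515 nm. Growth % was recorded, with inhibition % = 100 − growth %.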

[2] = test system: MOLT-4; assay: Cytotoxicity against human MOLT4 cells assessed as cell growth at 10 uM; conditions: Homo sapiens, MOLT-4; read-out: Activity; procedure, shortened: as §1
[3] = test system: SR; assay: Cytotoxicity against human SR cells assessed as cell growth at 10 uM; conditions: Homo sapiens, SR; read-out: Activity; procedure, shortened: as §1
[4] = test system: EKVX; assay: Cytotoxicity against human EKVX cells assessed as cell growth at 10 uM; conditions: Homo sapiens, EKVX; read-out: Activity
Procedure, shortened: (§2)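 Single-concentration screen at 10 μM across the 60-cell-line panel (nine tissue types); growth percentage recorded per cell line, with inhibition taken as 100 minus growth percentage.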

[5] = test system: HOP-62; assay: Cytotoxicity against human HOP62 cells assessed as cell growth at 10 uM; conditions: Homo sapiens, HOP-62; read-out: Activity; procedure, shortened: as §2
[6] = test system: NCI-H226; assay: Cytotoxicity against human NCI-H226 cells assessed as cell growth at 10 uM; conditions: Homo sapiens, NCI-H226; read-out: Activity; procedure, shortened: as §1
[7] = test system: NCI-H23; assay: Cytotoxicity against human NCI-H23 cells assessed as cell growth at 10 uM; conditions: Homo sapiens, NCI-H23; read-out: Activity; procedure, shortened: as §1
[8] = test system: NCI-H522; assay: Cytotoxicity against human NCI-H522 cells assessed as cell growth at 10 uM; conditions: Homo sapiens, NCI-H522; read-out: Activity; procedure, shortened: as §1
[9] = test system: COLO 205; assay: Cytotoxicity against human COLO205 cells assessed as cell growth at 10 uM; conditions: Homo sapiens, COLO 205; read-out: Activity; procedure, shortened: as §2
[10] = test system: HCC 2998; assay: Cytotoxicity against human HCC2998 cells assessed as cell growth at 10 uM; conditions: Homo sapiens, HCC 2998; read-out: Activity; procedure, shortened: as §2
[11] = test system: HCT-116; assay: Cytotoxicity against human HCT116 cells assessed as cell growth at 10 uM; conditions: Homo sapiens, HCT-116; read-out: Activity; procedure, shortened: as §2
[12] = test system: HCT-15; assay: Cytotoxicity against human HCT15 cells assessed as cell growth at 10 uM; conditions: Homo sapiens, HCT-15; read-out: Activity; procedure, shortened: as §2
[13] = test system: HT-29; assay: Cytotoxicity against human HT-29 cells assessed as cell growth at 10 uM; conditions: Homo sapiens, HT-29; read-out: Activity; procedure, shortened: as §2
[14] = test system: SW-620; assay: Cytotoxicity against human SW620 cells assessed as cell growth at 10 uM; conditions: Homo sapiens, SW-620; read-out: Activity; procedure, shortened: as §1
[15] = test system: SF-268; assay: Cytotoxicity against human SF268 cells assessed as cell growth at 10 uM; conditions: Homo sapiens, SF-268; read-out: Activity; procedure, shortened: as §1
[16] = test system: SF-295; assay: Cytotoxicity against human SF295 cells assessed as cell growth at 10 uM; conditions: Homo sapiens, SF-295; read-out: Activity; procedure, shortened: as §1
[17] = test system: SF-539; assay: Cytotoxicity against human SF539 cells assessed as cell growth at 10 uM; conditions: Homo sapiens, SF-539; read-out: Activity; procedure, shortened: as §1
[18] = test system: SNB-75; assay: Cytotoxicity against human SNB75 cells assessed as cell growth at 10 uM; conditions: Homo sapiens, SNB-75; read-out: Activity; procedure, shortened: as §1
[19] = test system: U-251; assay: Cytotoxicity against human U251 cells assessed as cell growth at 10 uM; conditions: Homo sapiens, U-251; read-out: Activity; procedure, shortened: as §1
[20] = test system: LOX IMVI; assay: Cytotoxicity against human LOXIMVI cells assessed as cell growth at 10 uM; conditions: Homo sapiens, LOX IMVI; read-out: Activity; procedure, shortened: as §1
[21] = test system: Malme-3M; assay: Cytotoxicity against human MALME-3M cells assessed as cell growth at 10 uM; conditions: Homo sapiens, Malme-3M; read-out: Activity; procedure, shortened: as §1
[22] = test system: SK-MEL-28; assay: Cytotoxicity against human SK-MEL-28 cells assessed as cell growth at 10 uM; conditions: Homo sapiens, SK-MEL-28; read-out: Activity; procedure, shortened: as §1
[23] = test system: UACC-257; assay: Cytotoxicity against human UACC257 cells assessed as cell growth at 10 uM; conditions: Homo sapiens, UACC-257; read-out: Activity; procedure, shortened: as §1
[24] = test system: OVCAR-3; assay: Cytotoxicity against human OVCAR-3 cells assessed as cell growth at 10 uM; conditions: Homo sapiens, OVCAR-3; read-out: Activity; procedure, shortened: as §1
[25] = test system: OVCAR-4; assay: Cytotoxicity against human OVCAR4 cells assessed as cell growth at 10 uM; conditions: Homo sapiens, OVCAR-4; read-out: Activity; procedure, shortened: as §1
[26] = test system: OVCAR-8; assay: Cytotoxicity against human OVCAR8 cells assessed as cell growth at 10 uM; conditions: Homo sapiens, OVCAR-8; read-out: Activity; procedure, shortened: as §1
[27] = test system: NCI/ADR-RES; assay: Cytotoxicity against human NCI/ADR-RES cells assessed as cell growth at 10 uM; conditions: Homo sapiens, NCI/ADR-RES; read-out: Activity; procedure, shortened: as §1
[28] = test system: SK-OV-3; assay: Cytotoxicity against human SKOV3 cells assessed as cell growth at 10 uM; conditions: Homo sapiens, SK-OV-3; read-out: Activity; procedure, shortened: as §1
[29] = test system: ACHN; assay: Cytotoxicity against human ACHN cells assessed as cell growth at 10 uM; conditions: Homo sapiens, ACHN; read-out: Activity; procedure, shortened: as §2
[30] = test system: CAKI-1; assay: Cytotoxicity against human Caki1 cells assessed as cell growth at 10 uM; conditions: Homo sapiens, CAKI-1; read-out: Activity; procedure, shortened: as §2
[31] = test system: TK-10; assay: Cytotoxicity against human TK10 cells assessed as cell growth at 10 uM; conditions: Homo sapiens, TK-10; read-out: Activity; procedure, shortened: as §1
[32] = test system: UO-31; assay: Cytotoxicity against human UO31 cells assessed as cell growth at 10 uM; conditions: Homo sapiens, UO-31; read-out: Activity; procedure, shortened: as §1
[33] = test system: PC-3; assay: Cytotoxicity against human PC3 cells assessed as cell growth at 10 uM; conditions: Homo sapiens, PC-3; read-out: Activity; procedure, shortened: as §1
[34] = test system: DU-145; assay: Cytotoxicity against human DU145 cells assessed as cell growth at 10 uM; conditions: Homo sapiens, DU-145; read-out: Activity; procedure, shortened: as §2
[35] = test system: MCF7; assay: Cytotoxicity against human MCF7 cells assessed as cell growth at 10 uM; conditions: Homo sapiens, MCF7; read-out: Activity; procedure, shortened: as §1
[36] = test system: MDA-MB-231; assay: Cytotoxicity against human MDA-MB-231 cells assessed as cell growth at 10 uM; conditions: Homo sapiens, MDA-MB-231; read-out: Activity; procedure, shortened: as §1
[37] = test system: BT-549; assay: Cytotoxicity against human BT549 cells assessed as cell growth at 10 uM; conditions: Homo sapiens, BT-549; read-out: Activity; procedure, shortened: as §2
[38] = test system: MDA-MB-468; assay: Cytotoxicity against human MDA-MB-468 cells assessed as cell growth at 10 uM; conditions: Homo sapiens, MDA-MB-468; read-out: Activity; procedure, shortened: as §1
[39] = Growth inhibition of human NCI60 cells at 10 uM after 48 hrs by sulforhodamine B assay relative to control; conditions: Homo sapiens, NCI60, 48 h; read-out: GI
Procedure, shortened: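 Single 10 µM dose across the 60-line panel for 48 h, with the same culture, TCA fixation and SRB 515 nm read-out. Inhibition % = 100 − growth %, given as the mean over the 60 cell lines.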

FC(F)(F)c1cc(Nc2nccc(-c3cccnc3)n2)cc(C(F)(F)F)c1
growth at 10 µM [1]: 89.6%
growth at 10 µM [2]: 95%
growth at 10 µM [3]: 87.8%
growth at 10 µM [4]: 102%
growth at 10 µM [5]: 104%
growth at 10 µM [6]: 99.6%
growth at 10 µM [7]: 97.9%
growth at 10 µM [8]: 86.5%
growth at 10 µM [9]: 119%
growth at 10 µM [10]: 118%
growth at 10 µM [11]: 91.1%
growth at 10 µM [12]: 92.7%
growth at 10 µM [13]: 92.1%
growth at 10 µM [14]: 109%
growth at 10 µM [15]: 99.5%
growth at 10 µM [16]: 103%
growth at 10 µM [17]: 97.1%
growth at 10 µM [18]: 95.3%
growth at 10 µM [19]: 98.7%
growth at 10 µM [20]: 100%
growth at 10 µM [21]: 103%
growth at 10 µM [22]: 115%
growth at 10 µM [23]: 111%
growth at 10 µM [24]: 119%
growth at 10 µM [25]: 121%
growth at 10 µM [26]: 102%
growth at 10 µM [27]: 94.7%
growth at 10 µM [28]: 106%
growth at 10 µM [29]: 102%
growth at 10 µM [30]: 91.5%
growth at 10 µM [31]: 106%
growth at 10 µM [32]: 101%
growth at 10 µM [33]: 105%
growth at 10 µM [34]: 106%
growth at 10 µM [35]: 96%
growth at 10 µM [36]: 91.3%
growth at 10 µM [37]: 107%
growth at 10 µM [38]: 98.4%
inhibition of growth at 10 µM [39]: -0.32%

Cc1cc(-c2cccnc2)nc(NC(=O)c2cccc(C(F)(F)F)c2)n1
growth at 10 µM [1]: 89%
growth at 10 µM [2]: 96.6%
growth at 10 µM [3]: 106%
growth at 10 µM [4]: 101%
growth at 10 µM [5]: 106%
growth at 10 µM [6]: 97.5%
growth at 10 µM [7]: 101%
growth at 10 µM [8]: 91.9%
growth at 10 µM [9]: 119%
growth at 10 µM [10]: 99.3%
growth at 10 µM [11]: 105%
growth at 10 µM [12]: 98.3%
growth at 10 µM [13]: 98.9%
growth at 10 µM [14]: 105%
growth at 10 µM [15]: 103%
growth at 10 µM [16]: 101%
growth at 10 µM [17]: 99.3%
growth at 10 µM [18]: 93.5%
growth at 10 µM [19]: 97%
growth at 10 µM [20]: 103%
growth at 10 µM [21]: 105%
growth at 10 µM [22]: 108%
growth at 10 µM [23]: 99.6%
growth at 10 µM [24]: 116%
growth at 10 µM [25]: 103%
growth at 10 µM [26]: 96.6%
growth at 10 µM [27]: 91.2%
growth at 10 µM [28]: 101%
growth at 10 µM [29]: 105%
growth at 10 µM [30]: 83.6%
growth at 10 µM [31]: 102%
growth at 10 µM [32]: 86.7%
growth at 10 µM [33]: 99.2%
growth at 10 µM [34]: 101%
growth at 10 µM [35]: 91.5%
growth at 10 µM [36]: 98.4%
growth at 10 µM [37]: 97%
growth at 10 µM [38]: 96.7%
inhibition of growth at 10 µM [39]: 0.62%

c1ccc(-c2ccc(-c3ccnc(Nc4ccc(N(c5ccccc5)c5ccccc5)cc4)n3)cn2)cc1
growth at 10 µM [1]: 94.9%
growth at 10 µM [2]: 91.2%
growth at 10 µM [3]: 38.7%
growth at 10 µM [4]: 103%
growth at 10 µM [5]: 122%
growth at 10 µM [6]: 115%
growth at 10 µM [7]: 145%
growth at 10 µM [8]: 94%
growth at 10 µM [9]: 116%
growth at 10 µM [10]: 112%
growth at 10 µM [11]: 40.6%
growth at 10 µM [12]: 102%
growth at 10 µM [13]: 89.5%
growth at 10 µM [14]: 78.3%
growth at 10 µM [15]: 90%
growth at 10 µM [16]: 124%
growth at 10 µM [17]: 84.2%
growth at 10 µM [18]: 102%
growth at 10 µM [19]: 87.2%
growth at 10 µM [20]: 131%
growth at 10 µM [21]: 65.2%
growth at 10 µM [22]: 118%
growth at 10 µM [23]: 106%
growth at 10 µM [24]: 125%
growth at 10 µM [25]: 93.4%
growth at 10 µM [26]: 79.5%
growth at 10 µM [27]: 125%
growth at 10 µM [28]: 119%
growth at 10 µM [29]: 96.5%
growth at 10 µM [30]: 83.7%
growth at 10 µM [31]: 113%
growth at 10 µM [32]: 72.4%
growth at 10 µM [33]: 87.1%
growth at 10 µM [34]: 115%
growth at 10 µM [35]: 96.6%
growth at 10 µM [36]: 123%
growth at 10 µM [37]: 102%
growth at 10 µM [38]: 105%
inhibition of growth at 10 µM [39]: 0.97%
